Tests used:
[1] = Microsomal stability in human liver microsomes assessed as parent compound remaining measured after 30 mins by LC-MS/MS analysis; assay type: ADME, Microsome; settings: read-out: Stability
[2] = test system: Severe acute respiratory syndrome coronavirus 2; assay: Inhibition of recombinant SARS-CoV-2 PLpro extracted from Escherichia coli BL21 (DE3) cells in presence of CHAPS detergent by microplate reader analysis
Procedure, shortened: (§1)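 SARS-CoV-2 PLpro enzymatic inhibition run with and without 1 mM CHAPS detergent; GRL0617 served as positive control.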

[3] = test system: Severe acute respiratory syndrome coronavirus 2; assay: Binding affinity to recombinant SARS-CoV-2 PLpro extracted from Escherichia coli BL21 (DE3) cells assessed as change in melting temperature at 1000 uM by DSF analysis
[4] = test system: Severe acute respiratory syndrome coronavirus 2; assay: Inhibition of recombinant SARS-CoV-2 PLpro extracted from Escherichia coli BL21 (DE3) cells in absence of CHAPS detergent by microplate reader analysis; procedure, shortened: as §1
[5] = Selectivity ratio of CC50 for cytotoxicity against human HepG2 cells to CC50 for African green monkey Vero cells; assay type: toxicity, cell-based; settings: HepG2 cells and Vero cells
[6] = Microsomal stability in mouse liver microsomes assessed as parent compound remaining measured after 30 mins by LC-MS/MS analysis; assay type: ADME, Microsome; settings: read-out: Stability
[7] = Microsomal stability in rat liver microsomes assessed as parent compound remaining measured after 30 mins by LC-MS/MS analysis; assay type: ADME, Microsome; settings: read-out: Stability
[8] = test system: Severe acute respiratory syndrome coronavirus 2; assay: Inhibition of recombinant SARS-CoV-2 PLpro extracted from Escherichia coli BL21 (DE3) cells in absence of 0.01% triton by microplate reader analysis
[9] = test system: Severe acute respiratory syndrome coronavirus 2; assay: Inhibition of recombinant SARS-CoV-2 PLpro extracted from Escherichia coli BL21 (DE3) cells in presence of 0.01% triton by microplate reader analysis

With `COc1ccc(-c2ccc3nccc(N[C@@H]4CCNC4)c3n2)cn1` the remaining at 0.5 h [1] was 54.6%, the inhibition [2] was “Active; Compound Is Not An Aggregator” and the ΔTm [3] was > 1 °C. The inhibition [4] was “Active; Compound Is Not An Aggregator” and the selectivity ratio [5] was 2.
For `CNC(=O)c1ccc(-c2ccc3nccc(NC4CCNCC4)c3n2)cn1`, the remaining at 0.5 h [1] was 94.4%, the remaining at 0.5 h [6] was 93.4% and the ΔTm [3] was > 1 °C. For the same molecule, the remaining at 0.5 h [7] was 97.4%.
For `CN1CCC(Nc2ccnc3ccc(-c4ccc(C(=O)NCCO)nc4)nc23)CC1`, the remaining at 0.5 h [1] was 95.5%, the remaining at 0.5 h [6] was 97.3% and the ΔTm [3] was > 1 °C. The remaining at 0.5 h [7] was 94.2%.
With `Cn1ccc(-c2ccc3nccc(N[C@@H]4CCNC4)c3n2)cc1=O` the remaining at 0.5 h [1] was 98%, the remaining at 0.5 h [6] was > 99% and the ΔTm [3] was > 1 °C. The inhibition [8] was “Active; Compound Is Not An Aggregator”, the inhibition [9] was “Active; Compound Is Not An Aggregator” and the remaining at 0.5 h [7] was 94.3%. The selectivity ratio [5] was 2.
In the case of `CS(=O)(=O)c1cccc(-c2ccc3nccc(N4CCNCC4)c3n2)c1`, the remaining at 0.5 h [1] is reported as 55.1% and the ΔTm [3] is reported as > 1 °C.
